pEC50: −log10 of the molar value. Calls of active or inactive are those of the source. The calls are words filed in the database; no cut-off is given here.

Series [1] can be described thus: Volume of distribution at steady state in rat. The format is ADME. To be noted: in vivo, read-out: Vdss.
The target in series [2] is T1, Glutamate NMDA receptor; GRIN1/GRIN2A (Homo sapiens, UniProt Q05586+Q12879). In words: Positive allosteric modulation of recombinant human GluN1/GluN2A receptor stably expressed in HEK293 cells assessed as increase in glycine/L-glutamate-induced channel current at -70 mV holding potential by IonWork […] method relative to control. The format is cell-based. In outline: (§1)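 Stable HEK293 lines expressing GluN1/GluN2A or GluN1/GluN2B, measured by automated whole-cell patch clamp (Ionworks Barracuda). Cells were held at -70 mV and stepped to -45 mV during agonist application (EC20 L-glutamate plus 50 µM glycine). The test article was first pre-applied alone for 5 min, then co-applied with agonist to record potentiation. Concentration-response percent potentiation gave EC50 and Emax.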
A general note: Two-electrode voltage clamp holds a large cell at a set potential and records current.

The nature of series [3]: Stability in human liver microsomes. The format is ADME, Microsome. The conditions noted are these: read-out: Stability.
Series [4] has as its target T2, Glutamate NMDA receptor; GRIN1/GRIN2B (Homo sapiens, UniProt Q05586+Q13224). Nature of the series: Positive allosteric modulation of recombinant human GluN1/GluN2B receptor stably expressed in HEK293 cells assessed as increase in glycine/L-glutamate-induced channel current at -70 mV holding potential by IonWork […] method. Type of series: cell-based. The method, boiled down:
as §1

The nature of series [5]: Oral bioavailability in rat. Type of series: ADME, organism-based. The conditions noted are these: in vivo.
Series [6] can be described thus: Half life in rat. Type of series: ADME. To be noted: in vivo.
For series [7], the target named is T1, Glutamate NMDA receptor; GRIN1/GRIN2A. Nature of the series: Positive allosteric modulation of recombinant human GluN1/GluN2A receptor stably expressed in HEK293 cells assessed as increase in glycine/L-glutamate-induced channel current at -70 mV holding potential by IonWork […] method. The format is cell-based. In outline: as §1
A short description of series [8]: Stability in rat liver microsomes. Type of series: ADME, Microsome. To be noted: read-out: Stability. (Microsomes from liver hold many membrane-bound enzymes, among them those of drug oxidation.)
The target of series [9] is T2, Glutamate NMDA receptor; GRIN1/GRIN2B. In words: Positive allosteric modulation of recombinant human GluN1/GluN2B receptor stably expressed in HEK293 cells assessed as increase in glycine/L-glutamate-induced channel current at -70 mV holding potential by IonWork whole cell patch clamp method relative to control. Background: The patch-clamp technique gives a direct electrical read-out from membranes.

Series [10] in a line: Ratio of drug level in Sprague-Dawley rat brain to plasma at 10 mg/kg, ip measured after 1 hr. The format is ADME, organism-based. The conditions noted are these: brain and plasma, read-out: BPR.
The nature of series [11]: Clearance in iv dosed rat. Type of series: ADME, organism-based. The conditions noted are these: in vivo.
Series [12] relates to Hippocampus. In words: Induction of synaptic plasticity in postnatal 120 to 150 day rat brain hippocampal slice assessed as stimulation of theta burst stimulaiton-induced field potential potentiation at 1 uM treated 20 mins prior to theta burst stimulation and measured after 60 mins by electrophysiological method. The format is functional, tissue-based.
The subject of series [13] is Hippocampus. In words: Induction of synaptic plasticity in postnatal 60 to 90 day rat brain hippocampal slice assessed as change in theta burst stimulaiton-induced field potential potentiation at 1 uM treated 20 mins prior to theta burst stimulation by electrophysiological method. Type of series: functional, tissue-based.
Series [14] can be described thus: Ratio of drug level in Sprague-Dawley rat brain to plasma at 2.5 mg/kg, iv measured after 1 hr. The format is ADME, organism-based. To be noted: brain and plasma, read-out: BPR.
Series [15] concerns the target T1, Glutamate NMDA receptor; GRIN1/GRIN2A. In words: Potency index, ratio of 24(S)-hydroxycholesterol EC50 to test compound EC50 for positive allosteric modulation of recombinant human GluN1/GluN2A receptor stably expressed in HEK293 cells. The format is cell-based.
The target of series [16] is T2, Glutamate NMDA receptor; GRIN1/GRIN2B. Nature of the series: Potency index, ratio of 24(S)-hydroxycholesterol EC50 to test compound EC50 for positive allosteric modulation of recombinant human GluN1/GluN2B receptor stably expressed in HEK293 cells. Type of series: cell-based.
The nature of series [17]: Positive allosteric modulation of recombinant dog GluN1/GluN2A receptor expressed in Xenopus laevis oocytes assessed as increase in glycine/L-glutamate-induced channel current at -80 mV holding potential by two-electrode voltage clamp method. The format is cell-based. To be noted: Canis lupus familiaris.
The target in series [18] is Glutamate NMDA receptor; Grin1/Grin2a (Rattus norvegicus) (UniProt P35439+Q00959). In words: Positive allosteric modulation of recombinant rat GluN1/GluN2A receptor expressed in Xenopus laevis oocytes assessed as increase in glycine/L-glutamate-induced channel current at -80 mV holding potential by two-electrode voltage clamp method relative to control. Type of series: cell-based.

Series [19] concerns the target T1, Glutamate NMDA receptor; GRIN1/GRIN2A. Nature of the series: Positive allosteric modulation of recombinant human GluN1/GluN2A receptor expressed in Xenopus laevis oocytes assessed as increase in glycine/L-glutamate-induced channel current at -80 mV holding potential by two-electrode voltage clamp method. The format is cell-based.
The species entered for another series is Canis lupus familiaris. In words: Positive allosteric modulation of recombinant dog GluN1/GluN2A receptor expressed in Xenopus laevis oocytes assessed as increase in glycine/L-glutamate-induced channel current at -80 mV holding potential by two-electrode voltage clamp method relative to control. Type of series: cell-based.
The target in series [20] is Glutamate NMDA receptor; Grin1/Grin2a (Rattus norvegicus, UniProt P35439+Q00959). Nature of the series: Positive allosteric modulation of recombinant rat GluN1/GluN2A receptor expressed in Xenopus laevis oocytes assessed as increase in glycine/L-glutamate-induced channel current at -80 mV holding potential by two-electrode voltage clamp method. The format is cell-based.

For series [21], the target named is T1, Glutamate NMDA receptor; GRIN1/GRIN2A. Nature of the series: Positive allosteric modulation of recombinant human GluN1/GluN2A receptor expressed in Xenopus laevis oocytes assessed as increase in glycine/L-glutamate-induced channel current at -80 mV holding potential by two-electrode voltage clamp method relative to control. The format is cell-based.
Series [22] is described as follows: Drug uptake in 20 to 21 months old Wistar Han rat model of aged-induced memory deficit brain at 1 mg/kg, ip measured after 4 hrs. The format is ADME, organism-based. The conditions noted are these: read-out: Drug uptake.
Series [23] is described as follows: Drug uptake in 20 to 21 months old Wistar Han rat model of aged-induced memory deficit brain at 3 mg/kg, ip measured after 4 hrs. The format is ADME, organism-based. To be noted: read-out: Drug uptake.
Series [24] deals with Rattus norvegicus. In words: Improvement in social recognition in 20 to 21 months old Wistar Han rat model of aged-induced memory deficit assessed as reduction in time spent with familiar juvenile at 1 mg/kg, ip administered 4 hrs prior to training trial and measured after 30 mins. Type of series: functional, organism-based.
In series [25] the test system is Rattus norvegicus. In words: Improvement in social recognition in 20 to 21 months old Wistar Han rat model of aged-induced memory deficit assessed as reduction in time spent with familiar juvenile at 3 mg/kg, ip administered 4 hrs prior to training trial and measured after 30 mins. The format is functional, organism-based.
Series [26] is described as follows: Drug uptake in 20 to 21 months old Wistar Han rat model of aged-induced memory deficit brain at 10 mg/kg, ip measured after 4 hrs. The format is ADME, organism-based. The conditions noted are these: read-out: Drug uptake.
Series [27] relates to Rattus norvegicus. Nature of the series: Improvement in social recognition in 20 to 21 months old Wistar Han rat model of aged-induced memory deficit assessed as reduction in time spent with familiar juvenile at 10 mg/kg, ip administered 4 hrs prior to training trial and measured after 30 mins. Type of series: functional, organism-based.

Consider `CC(C)[C@H](O)CC[C@@H](C)[C@H]1CC[C@H]2[C@@H]3CC=C4C[C@@](C)(O)CC[C@]4(C)[C@H]3CC[C@]12C`, for which, in [1], the Vd was 3.1 L/kg. The Emax (as a rule, the maximal effect, on the per cent scale that the assay sets) came to 200% in series [2] and 230% in series [9]. Moreover, the microsomal CLint in series [3] is less than 10 µL/min/mg; in series [8] it was 11 µL/min/mg. Also, the pEC50 – broadly, the EC50 on a negative log10 scale, so that one unit is a factor of ten – is 6.72 in series [4] and 6.92 in series [7]. In series [5], the bioavailability – broadly, dose-corrected exposure relative to a reference, in per cent – was found to be 25%. Further, the half-life (as a rule, the time in which the quantity being followed falls by half) in [6] was 132 min. Moreover, the Kp at 1 h in [10] was determined as 0.8. In addition, in [11], the clearance (in general, the rate of elimination divided by the concentration) was 38.3 mL/min/kg.

Consider `C[C@H](CCC(C)(C)O)[C@H]1CC[C@H]2[C@@H]3CC=C4C[C@@H](O)CC[C@]4(C)[C@H]3CC[C@]12C`, for which the Emax in series [2] is 110%; in series [9] it was 140%. In addition, the microsomal CLint is 10 µL/min/mg in [3] and 30 µL/min/mg in [8]. Besides, the pEC50 in [4] was 6.39; in [7], 6.74. Further, the result with Hippocampus [12] was Active. In addition, the result with Hippocampus [13] was inactive.

For the compound `C[C@H](CC[C@@H](O)C(F)(F)F)[C@H]1CC[C@H]2[C@@H]3CC=C4C[C@@](C)(O)CC[C@]4(C)[C@H]3CC[C@]12C`, the Vd in series [1] was 2.8 L/kg. The maximum response (Emax) in [2] turned out to be 150%; in series [9], 230%. The microsomal CLint in series [3] was determined as 3 µL/min/mg; in series [8] it was 9 µL/min/mg. Besides, the negative-log EC50 (pEC50) was 6.51 in [4] and 7.52 in [7]. This compound also returned a bioavailability in [5] of 70%. In series [6], this compound had a half-life of 114 min. Also, the Kp at 1 h in series [14] was found to be 1. In series [11], this compound gave a clearance of 31.7 mL/min/kg.

For `CC(C)[C@@H](O)CC[C@@H](C)[C@H]1CC[C@H]2[C@@H]3CC=C4C[C@@](C)(O)CC[C@]4(C)[C@H]3CC[C@]12C`, the Vd in series [1] turned out to be 3.7 L/kg. The Emax in series [2] was determined as 200%; in series [9], 230%. For the same compound, the microsomal CLint in series [3] was less than 10 µL/min/mg; in series [8], 28 µL/min/mg. Also, the negative logarithm of the EC50 (pEC50) in series [4] is 7.89; in series [7] it was 7.48. Further, the Ratio EC50 is 4 in series [15] and greater than 10 in series [16]. Besides, the bioavailability in series [5] was determined as 15%. Also, the half-life in series [6] is 96 min. The Kp at 1 h in series [10] turned out to be 1.3. In addition, in [11], the clearance was 51.7 mL/min/kg.

`CC(C)[C@@H](O)CC[C@@H](C)[C@H]1CC[C@H]2[C@@H]3CC=C4C[C@@H](O)CC[C@]4(C)[C@H]3CC[C@]12C`: in [1], the Vd stood at 2.5 L/kg. The Emax in [2] was found to be 210%; in series [18] it was 180%; in series [9] it was 150%; in the series listed under Canis lupus familiaris it was 130%; in series [21], 73%. Moreover, the microsomal CLint is 10 µL/min/mg in series [3] and 52 µL/min/mg in series [8]. The pEC50 was 6.28 in [4]; 6.19 in [17]; 6.82 in series [7]; 6.52 in series [19]; 6.19 in series [20]. This compound had a bioavailability in series [5] of 9%. Moreover, the half-life in series [6] is 32.4 min. In addition, in series [11], the clearance is 98.3 mL/min/kg.

For the compound `C[C@H](CCC(C)(C)O)[C@H]1CC[C@H]2[C@@H]3CC=C4C[C@@](C)(O)CC[C@]4(C)[C@H]3CC[C@]12C`, the results for the concentration at 4 h in [22], in series [23] and in series [26] were 400 nM, 900 nM and 3.7 µM, respectively. The Vd in [1] came to 0.65 L/kg. The maximal effect (Emax) in series [2] amounted to 220%; in series [9], 92%. The results for the microsomal CLint in series [3] and in [8] were 13 µL/min/mg and 35 µL/min/mg, respectively. Further, the pEC50 in series [4] was 7.42; in series [7], 6.32. The outcome in the series on Rattus norvegicus [24], in the series on Hippocampus [12] and in the series with Rattus norvegicus [27] was Active. Besides, the result with Rattus norvegicus [25] was inactive. Further, the bioavailability in series [5] amounted to 28%. The Kp at 1 h in series [14] is 0.6. For the same compound, the clearance in [11] was 18.3 mL/min/kg.

For the compound `C[C@H](CC[C@@H](O)C1CC1)[C@H]1CC[C@H]2[C@@H]3CC=C4C[C@@](C)(O)CC[C@]4(C)[C@H]3CC[C@]12C`, in series [1], the Vd turned out to be 4.4 L/kg. Moreover, the results for the Emax in [2] and in [9] were 220% and 280%, respectively. In addition, the microsomal CLint in series [3] came to 10 µL/min/mg; in series [8], 20 µL/min/mg. For the same compound, the negative-log EC50 (pEC50) in series [4] was 6.72; in [7], 7.11. In addition, the half-life in series [6] was 108 min. For the same compound, the Kp at 1 h in series [10] worked out at 3.2. This compound had a clearance in series [11] of 68.3 mL/min/kg.

These data come from ChEMBL document CHEMBL4406822, “Neuroactive Steroid N-Methyl-d-aspartate Receptor Positive Allosteric Modulators: Synthesis, SAR, and Pharmacological Activity” (J Med Chem, 2019).
